# Compound activity: PubChem BioAssay, Johns Hopkins Ion Channel Center
# This is a sample that favours compounds with a hit; in the whole collection about 3.5% have one here.
# RGS4 inh = inhibitors of human RGS4 | P49798 | HEK293 M3R/RGS4 inducible, Fluo-4 calcium flux; hits give high values; triggered by carbachol at its EC20 | B-score at 10 µM | 310,000 tested, 0.45% active | AID 463165;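 active = B-score, a plate-corrected calcium signal, over three deviations above library mean, with baseline fluorescence within five deviations of library mean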;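 also: RGS4 expression induced by doxycycline in cells with stable M3 receptor; B-score is computed from the integrated fluorescence ratio over baseline after carbachol; higher B-score means a larger calcium signal and so more RGS4 inhibition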
# Target sequence (P49798 whole entry, looked up): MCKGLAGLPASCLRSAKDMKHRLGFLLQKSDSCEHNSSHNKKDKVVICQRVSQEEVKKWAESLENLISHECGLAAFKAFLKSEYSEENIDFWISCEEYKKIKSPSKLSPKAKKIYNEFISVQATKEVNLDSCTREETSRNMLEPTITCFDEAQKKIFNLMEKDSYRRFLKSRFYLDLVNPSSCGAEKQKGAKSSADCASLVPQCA
# MrgX1 antag = antagonists of human MrgX1 receptor; Q96LB2; MRGX1-HEK293 calcium flux, Fluo-4, BAM8-22 antagonism; hits give low values; B-score at 10 µM; 310,000 tested, 1.3% active; AID 588676;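 active = calcium-response B-score plate-corrected more than 3 library SD below zero, starting fluorescence within 5 deviations, no agonist response on first addition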;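 also: peak minus trough fluorescence over baseline after final BAM8-22 challenge near maximal dose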
# Target sequence (Q96LB2 whole entry, looked up): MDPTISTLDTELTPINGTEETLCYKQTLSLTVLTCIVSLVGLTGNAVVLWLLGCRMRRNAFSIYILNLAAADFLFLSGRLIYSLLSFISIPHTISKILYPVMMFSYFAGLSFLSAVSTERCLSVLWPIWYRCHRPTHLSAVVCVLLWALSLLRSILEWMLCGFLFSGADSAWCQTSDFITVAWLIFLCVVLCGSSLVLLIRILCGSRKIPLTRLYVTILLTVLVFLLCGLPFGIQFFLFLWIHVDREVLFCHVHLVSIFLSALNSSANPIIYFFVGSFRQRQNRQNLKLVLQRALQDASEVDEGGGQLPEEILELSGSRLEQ
# MrgX1 agonist = agonists of human MrgX1 receptor; Q96LB2; AID 588627; 310,000 tested, 0.44% active; B-score at 10 µM; MrgX1-HEK293 cells, Fluo-4 calcium fluorescence, agonist mode; hits give high values;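 active = calcium response B-score plate-corrected fluorescence ratio at least 3 library SD, with starting fluorescence B-score inside 5 SD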
#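 System – MrgX1-expressing HEK293 cells · Incubation – cells plated overnight, dye loaded 0.5 h 37 °C, 0.5 h room temperature · Technique – kinetic Fluo-4 NW fluorescence of intracellular calcium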
# MrgX1 allo act = allosterically activates human MrgX1 receptor signaling; 310,000 tested, 0.63% active; B-score at 10 µM; MrgX1-HEK293, Fluo-4 calcium flux, FDSS; hits give high values;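 active = plate-corrected calcium response at least 3 library SD above typical, normal starting fluorescence, not activating the receptor alone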;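 also: compound read alongside a low EC10 to EC30 dose of BAM8-22 agonist; peak minus trough fluorescence over baseline measured at the second addition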
# RGS4 act = potentiators or activators of RGS4 | B-score at 10 µM | AID 463111 | 310,000 tested, 0.92% active | HEK293 M3R/inducible RGS4, carbachol calcium flux Fluo4; hits give low values;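 active = B-score of the integrated calcium signal more than 4 SD below the library mean, with starting fluorescence not abnormally high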;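 also: negative B-score means reduced calcium response which marks RGS4 activation or potentiation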
#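 Assay system: Inducible-RGS4 HEK293 cells carrying M3 receptor | Schedule: Compound preincubation 20 min at room temperature before agonist | Signal: Kinetic calcium fluorescence imaging with Fluo4-AM dye, 2 µM | Read-out basis: B score from integrated fluorescence ratio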
# The depositor's hits bear a star; i = inactive; . = no result given.
SMILES,RGS4 inh,MrgX1 antag,MrgX1 agonist,MrgX1 allo act,RGS4 act
Cc1cccc(NC(=S)NCC(C)CSc2ccc(Cl)cc2)c1 (stereo not given),i,-6.4*,i,i,i
Cc1cc(CNC(=O)Cn2nc(C)c([N+](=O)[O-])c2C)c2ccccc2n1,i,i,i,9.4*,i
C[N+]1(C)CCC(=C2c3ccccc3CC(=O)c3sccc32)CC1,i,i,i,i,-8.3*
COc1ccc(C(=O)CC(=O)C(=O)Nc2ccc(Cl)cc2)cc1,i,i,i,i,i
O=C(N/N=C/c1ccccc1Cl)c1ccncc1,i,i,i,i,i
CC(C)COc1ccc(C(=O)CCN2CCCCC2)cc1,i,i,i,i,i
Cc1cccc(C(=O)OC(C)C(=O)Nc2ccc(S(=O)(=O)N3CCCC3)cc2)c1O (stereo not given),i,i,i,i,-7.3*
N#C/C(=C\c1ccc(Sc2nc3ccccc3[nH]2)o1)c1ccccc1,i,-4.8*,i,i,i
CCCOC(=O)c1c(NC(=O)/C=C/c2cnn(C)c2C)sc(C(=O)OCC)c1C,i,-4.6*,i,i,i
COc1cccc2c1C(=O)C=C(C)C2=O,i,-7.7*,i,i,-7.1*
COc1ccc(N2CC(O)=C(c3nc(-c4ccc(F)cc4)cs3)C2=N)cc1Cl,i,i,i,i,i
COc1cc(CNC(C)(C)CO)ccc1OCC(=O)NC(C)(C)C,i,i,i,i,i
CCn1c(=O)c2c(nc3n2CCCN3CCc2ccc(OC)c(OC)c2)n(C)c1=O,i,i,i,i,i
O=C(CN1C(=O)CSc2ncccc21)Nc1cccc(Cl)c1,i,i,i,i,i
CCCCc1nc2ccccc2c(=O)n1NC(=O)c1c(O)c2ccccc2n(C)c1=O,i,-5.8*,i,i,i
CC1(C)N=C(N)N=C(N)N1c1ccc(Oc2ccc(Cl)cc2)c(Cl)c1,i,i,i,i,-7.5*
N#Cc1c2ccc(O)cc2n2ccccc12,i,i,46*,i,i
O=C(CSc1nnc(-c2cccc(Br)c2)o1)N1CCOCC1,i,i,i,i,i
COc1cc(C2Oc3cc(C4Oc5cc(O)cc(O)c5C(=O)C4O)ccc3OC2CO)ccc1O (stereo not given),i,i,i,8.8*,i
C#CCOCCOCCOCCNc1nc(N2CCN(C(=O)CCCCCCCCCCNC(=O)Cn3cc(CCCCCN)nn3)CC2)nc(N2CCN(C(=O)CCCCCCCCCCNC(=O)[C@@H]([C@H](C)O)n3cc(C)nn3)CC2)n1,.,i,i,11*,.
CN(c1ccccc1)P(=O)(N(C)c1ccccc1)N(C)c1ccccc1,i,i,i,i,-11*
CCCN1C(=O)c2cc(C(=O)Nc3ccccc3OC)ccc2C1Nc1ccccc1OC (stereo not given),i,i,i,i,-7.2*
O=[N+]([O-])c1ccc2nc(-c3ccc(Cl)cc3)[nH]c2c1,i,-5.8*,i,i,i
O=C(Nc1ccc(C(=O)O)cc1)/C(=C\C=C\c1ccccc1)NC(=O)c1ccccc1Br,i,i,i,i,-7.7*
N#Cc1nc(COc2ccc(Cl)cc2)oc1N1CCN(Cc2ccccc2)CC1,i,i,i,i,-7*
SMILES,RGS4 inh,MrgX1 antag,MrgX1 agonist,MrgX1 allo act,RGS4 act
Cc1cc(NC(=S)Nc2ccccc2)ccc1Br,i,i,i,i,i
CSc1ccccc1N=CC1=C(O)CC(C)(C)CC1=O,i,i,i,i,i
COCCN1C(=O)C(=O)/C(=C(/O)c2ccc(S(=O)(=O)N3CCOCC3)cc2)C1c1cccc([N+](=O)[O-])c1 (stereo not given),i,i,i,i,i
O=C(NNC(=O)c1cc(Cl)ccc1O)c1cccc(S(=O)(=O)N2CCOCC2)c1,i,-4.8*,i,i,i
CCCCc1nc2cc(C(=O)N3CCCC(COC)C3)ccc2o1 (stereo not given),i,i,i,i,i
COc1ccc(N(C(C)=O)c2nc3ccccc3[nH]2)cc1,i,i,i,i,i
O=C(COc1ccc(Br)cc1)NCCNC(=O)c1ccccn1,i,i,i,i,i
COc1ccccc1C(=O)NC(CCSC)C(=O)OC(C)C(=O)NC1CC1 (stereo not given),i,i,i,i,i
CN(C)c1ccc(/C=C(/C#N)C(=O)NCc2ccccc2)o1,i,-4.9*,i,i,i
Cc1ccc(-n2c3nc(=O)n(C)c(=O)c-3cc3ccccc32)cc1,i,i,i,i,-8*
Cc1ccc(S(=O)(=O)N2[C@@H](c3ccccc3)C(C(=O)O)=CC[C@H]2c2ccc3c(c2)OCO3)cc1,.,i,i,10*,.
Cc1ccc(-c2csc(NC(=O)C3=NN(c4ccccc4)C(=O)CC3)n2)cc1,i,-4.8*,i,i,i
Cc1ccccc1Cn1ccc(NC(=O)c2cnn3c(C(F)(F)F)cc(-c4ccco4)nc23)n1,i,i,i,i,-7.5*
CCOc1cc(N(CC)CC)ccc1/C=C(/C#N)c1nc2ccccc2[nH]1,i,i,79*,i,i
CCC(=O)Nc1nn(CC(C)C)c2nc3ccc(C)cc3cc12,i,i,i,i,i
CCCCCCCCCCCCCCCC[N+](C)(C)CC,i,-5.3*,i,i,i
COc1cc(C=O)ccc1OCCSc1ccc(Cl)cc1,i,-5.4*,i,i,i
Clc1ccc(CN2CCc3c([nH]c4ccccc34)C2)cc1Cl,i,-4.6*,i,i,i
Cc1ccc(N(CCC#N)C(=O)COC(=O)C2CCN(c3ccc(C(F)(F)F)cn3)CC2)cc1,i,i,i,i,i
Cn1nc(C(F)(F)F)c(-c2cccc(C(F)(F)F)c2)c1NC(=O)Nc1ccc(F)cc1,i,i,i,i,i
COC(=O)CSc1nc2[nH]ncc2c(=O)[nH]1,i,i,i,i,i
Cn1ccnc1C1CCCCN1Cc1nc(Cc2ccccc2F)no1 (stereo not given),i,i,i,i,i
CCN(CC(=O)NC(=O)Nc1ccccc1F)Cc1ccccc1,i,i,i,i,i
